ChEMBL document CHEMBL3351628, “2,4,5-Trisubstituted thiazole derivatives: a novel and potent class of non-nucleoside inhibitors of wild type and mutant HIV-1 reverse transcriptase” (Eur J Med Chem, 2014)

Legend:
[1] = Retention time of the compound by HPLC analysis; format: physicochemical
HEK-293T = assay: Cytotoxicity against HEK293T cells at 10 uM after 48 hrs; format: cell-based; conditions: human
Summary of the method: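 HEK 293T cells incubated 48 h with compound at final 10 μM under the antiviral culture conditions, without virus. Viability read with a cell proliferation assay kit.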

[2] = tested on: Human immunodeficiency virus 1; assay: Antiviral activity against wild type HIV1 infected in HEK293T cells transfected with plasmid VSV-G/pNL4-3.luc.R-E- assessed as inhibition of viral replication after 48 hrs by luciferase reporter gene assay; format: functional, organism-based, HEK-293T; conditions: Human immunodeficiency virus 1, HEK-293T, 48 h; read-out: IC50
Summary of the method: (§1)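 VSV-G-pseudotyped single-cycle virus: VSVG plasmid plus env-deficient pNL4-3.luc.R⁻E⁻ vector (wild type or RT-mutant) co-transfected into HEK 293T by calcium phosphate. Medium changed at 16 h, supernatant collected 48 h post-transfection, normalised by p24 ELISA to 0.2 ng p24/mL. HEK 293T targets seeded a day ahead; compound added 15 min before virus. Cells lysed 48 h post-infection, luciferase read. IC50 from dose–infectivity curves.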

[3] = tested on: Human immunodeficiency virus 1; assay: Antiviral activity against HIV1 infected in 293T cells assessed as time of 50% failure; format: functional
[4] = tested on: Human immunodeficiency virus 1; assay: Antiviral activity against HIV1 harboring reverse transcriptase K103N mutant infected in HEK293T cells transfected with plasmid VSV-G/pNL4-3.luc.R-E- assessed as inhibition of viral replication after 48 hrs by luciferase reporter gene assay relative HIV1; format: functional, HEK-293T
[5] = tested on: Human immunodeficiency virus 1; assay: Antiviral activity against HIV1 harboring reverse transcriptase K103N mutant infected in HEK293T cells transfected with plasmid VSV-G/pNL4-3.luc.R-E- assessed as inhibition of viral replication after 48 hrs by luciferase reporter gene assay; format: functional, organism-based, HEK-293T; conditions: Human immunodeficiency virus 1, HEK-293T, 48 h; summary of the method: as §1
[6] = tested on: Human immunodeficiency virus 1; assay: Antiviral activity against HIV1 harboring reverse transcriptase Y181C mutant infected in HEK293T cells transfected with plasmid VSV-G/pNL4-3.luc.R-E- assessed as inhibition of viral replication after 48 hrs by luciferase reporter gene assay; format: functional, organism-based, HEK-293T; conditions: Human immunodeficiency virus 1, HEK-293T, 48 h; summary of the method: as §1
[7] = tested on: Human immunodeficiency virus 1; assay: Antiviral activity against HIV1 harboring reverse transcriptase Y181C mutant infected in HEK293T cells transfected with plasmid VSV-G/pNL4-3.luc.R-E- assessed as inhibition of viral replication after 48 hrs by luciferase reporter gene assay relative HIV1; format: functional, HEK-293T

SMILES	Retention_time [1]	Activity (HEK-293T)	IC50 [2]	Time [3]	fold change (FC) [4]	IC50 [5]	IC50 [6]	fold change (FC) [7]
COc1ccc(-c2nc(NCc3ccco3)sc2Cc2ccccc2)cc1	19.65 min	Non-toxic	1000 nM	–	–	–	–	–
COc1ccc(CNc2nc(-c3ccc(OC)cc3)c(Cc3ccc(F)cc3)s2)cc1	29.46 min	Non-toxic	> 10000 nM	–	–	–	–	–
COc1ccc(CNc2nc(-c3ccccc3)c(Cc3ccc(C#N)cc3)s2)cc1	17.21 min	Non-toxic	4790 nM	–	–	–	–	–
COc1ccc(-c2nc(NCc3ccc(O)c(OC)c3)sc2Cc2ccccc2)cc1	14.86 min	Non-toxic	330 nM	–	–	–	–	–
COc1ccc(CNc2nc(-c3cc(OC)ccc3OC)c(Cc3ccccc3)s2)cc1	18.55 min	Non-toxic	6200 nM	–	–	–	–	–
Cc1nnc(C(=O)NC(C)(C)c2nc(C(=O)NCc3ccc(F)cc3)c(O)c(=O)n2C)o1 [RALTEGRAVIR]	–	–	–	12 h	–	–	–	–
COc1ccc(-c2nc(NCc3cccc([N+](=O)[O-])c3)sc2Cc2ccccc2)cc1	27.61 min	Non-toxic	1470 nM	–	–	–	–	–
COc1ccc(CNc2nc(-c3ccccc3)c(Cc3ccccc3OC)s2)cc1	27.75 min	Non-toxic	130 nM	–	–	–	–	–
COc1ccc(-c2nc(NCc3cc(OC)c(OC)c(OC)c3)sc2Cc2ccccc2)cc1	17.16 min	Non-toxic	> 10000 nM	–	–	–	–	–
COc1ccc(CNc2nc(-c3ccccc3)c(Cc3ccccc3)s2)cc1	28.38 min	Non-toxic	180 nM	–	–	–	–	–
COc1ccc(-c2nc(NCc3c(Cl)cccc3Cl)sc2Cc2ccccc2)cc1	7.67 min	Non-toxic	7210 nM	–	–	–	–	–
COc1ccc(CN(C)c2nc(-c3ccc(OC)cc3)c(Cc3ccccc3)s2)cc1	47.61 min	Non-toxic	370 nM	–	–	–	–	–
COc1ccc(-c2nc(NCc3ccc(O)cc3)sc2Cc2ccccc2)cc1	16.52 min	Non-toxic	640 nM	–	13	8380 nM	6630 nM	10
CCN(CC)c1nc(-c2ccc(OC)cc2)c(Cc2ccccc2)s1	29.77 min	Non-toxic	2300 nM	–	–	–	–	–
COc1ccc(-c2nc(NCc3ccccc3OC)sc2Cc2ccccc2)cc1	34.78 min	Non-toxic	6970 nM	–	–	–	–	–
COc1ccc(CNc2nc(-c3ccc(Cl)cc3Cl)c(Cc3ccccc3)s2)cc1	53.29 min	Non-toxic	140 nM	–	–	–	–	–
COc1ccc(-c2nc(NCc3cccnc3)sc2Cc2ccccc2)cc1	10.25 min	Non-toxic	4670 nM	–	–	–	–	–
COc1ccc(CCNc2nc(-c3ccc(OC)cc3)c(Cc3ccccc3)s2)cc1	36.91 min	Non-toxic	> 10000 nM	–	–	–	–	–

SMILES	Retention_time [1]	Activity (HEK-293T)	IC50 [2]	Time [3]	fold change (FC) [4]	IC50 [5]	IC50 [6]	fold change (FC) [7]
CCN(CC)c1nc(-c2ccc(O)cc2)c(Cc2ccccc2)s1	19.11 min	Non-toxic	4400 nM	–	–	–	–	–
COc1ccc(CNc2nc(-c3ccc(OC)cc3)c(Cc3ccc(OC)cc3)s2)cc1	26.12 min	Non-toxic	> 10000 nM	–	–	–	–	–
COc1ccc(CNc2nc(-c3ccc(OC)cc3)c(Cc3ccc([N+](=O)[O-])cc3)s2)cc1	26.68 min	Non-toxic	> 10000 nM	–	–	–	–	–
COc1ccc(-c2nc(NCc3cc([N+](=O)[O-])ccc3O)sc2Cc2ccccc2)cc1	45.27 min	Non-toxic	5200 nM	–	–	–	–	–
COc1ccc(CNc2nc(-c3ccc(OC)cc3)c(C)s2)cc1	13.3 min	Non-toxic	9590 nM	–	–	–	–	–
Cc1cn([C@H]2C[C@H](N=[N+]=[N-])[C@@H](CO)O2)c(=O)[nH]c1=O [ZIDOVUDINE]	–	–	–	7.7 h	–	–	–	–
COc1ccc(-c2nc(NCc3ccc([N+](=O)[O-])cc3)sc2Cc2ccccc2)cc1	28.54 min	Non-toxic	800 nM	–	–	–	–	–
COc1ccc(-c2nc(NCc3ccc(N(C)C)cc3)sc2Cc2ccccc2)cc1	33.97 min	Non-toxic	870 nM	–	76	65700 nM	71600 nM	82
COc1ccc(CNc2nc(-c3ccc(OC)cc3)c(Cc3ccccc3)s2)cc1	29.14 min	Non-toxic	310 nM	–	–	–	–	–
COc1ccc(-c2nc(/N=C/c3ccc(F)cc3)sc2Cc2ccccc2)cc1	14.58 min	Non-toxic	> 10000 nM	–	–	–	–	–
COc1ccc(CNc2nc(-c3ccc(F)cc3)c(Cc3ccccc3)s2)cc1	33.02 min	Non-toxic	1210 nM	–	–	–	–	–
COc1ccc(Nc2nc(-c3ccccc3)c(Cc3ccccc3OC)s2)cc1	3.18 min	Non-toxic	> 10000 nM	–	–	–	–	–
COc1ccc(-c2nc(NCc3ccc4ccccc4c3)sc2Cc2ccccc2)cc1	72.49 min	Non-toxic	960 nM	–	–	–	–	–
COc1ccc(CNc2nc(-c3ccco3)c(Cc3ccccc3)s2)cc1	19.97 min	Non-toxic	700 nM	–	–	–	–	–
COc1ccc(-c2nc(NCc3cccc(OC)c3)sc2Cc2ccccc2)cc1	27.45 min	Non-toxic	820 nM	–	–	–	–	–
COc1ccc(-c2nc(NCc3ccc(F)cc3)sc2Cc2ccccc2)cc1	29.67 min	Non-toxic	660 nM	–	–	–	–	–
COc1ccc(-c2nc(NCc3ccccc3)sc2Cc2ccccc2)cc1	28.1 min	Non-toxic	650 nM	–	–	–	–	–
COc1ccc(-c2nc(NCc3ccc(C#N)cc3)sc2Cc2ccccc2)cc1	20.01 min	Non-toxic	450 nM	–	–	–	–	–
